Measured values as given in ChEMBL document CHEMBL3352680, “Triterpene lactones from cultures of Ganoderma sp. KM01” (J Nat Prod, 2014).
Activity calls are given as the source filed them. No cut-off for these calls is given here.

Columns and labels:
Plasmodium falciparum = experiment: Antimalarial activity against multidrug-resistant Plasmodium falciparum K1 assessed as reduction in parasite growth by [3H]-hypoxanthine uptake assay; type: functional, organism-based
Method in brief: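 P. falciparum K1 (multidrug-resistant) maintained in continuous in vitro culture. Microculture radioisotope technique: growth measured as [3H]-hypoxanthine uptake. IC50 is the concentration giving 50% reduction in parasite growth. Dihydroartemisinin was the positive control.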

KB = experiment: Cytotoxicity against human KB cells up to 10 uM by colorimetric method; type: functional, cell-based
MCF7 = experiment: Cytotoxicity against human MCF7 cells up to 10 uM by colorimetric method; type: functional, cell-based
NCI-H187 (human) = experiment: Cytotoxicity against human NCI-H187 cells up to 10 uM by colorimetric method

`CC1=CC[C@@H]([C@@H](C)[C@H]2CC[C@@]3(C)C4=C(C=C5C=CC(=O)OC(C)(C)[C@@H]5CC4)CC[C@]23C)OC1=O` was tested, and the IC50 (Plasmodium falciparum) was 6 µM, the Activity (KB) was “inactive” and the Activity (MCF7) was “inactive”. The Activity (NCI-H187 (human)) was “inactive”.

For `C[C@H]1[C@@H](O)O[C@@H]2O[C@@]3(C)CC[C@H]4[C@H](C)CC[C@@H]1[C@@]24OO3` [ARTENIMOL], the IC50 (Plasmodium falciparum) was 0.004 µM.

For `CC(=O)O[C@@H]1C[C@H]([C@H](C)[C@H]2CC=C(C)C(=O)O2)[C@@]2(C)CCC3=C(CC[C@@H]4C(=C3)C=CC(=O)OC4(C)C)[C@]12C` [COLOSSOLACTONE E], the IC50 (Plasmodium falciparum) was 10 µM, the Activity (KB) was “inactive” and the Activity (MCF7) was “inactive”. The Activity (NCI-H187 (human)) was “inactive”.

`CC1=CC[C@]2(OC[C@]34CCC5=C(CC[C@@H]6C(=C5)C=CC(=O)OC6(C)C)[C@]3(C)CC[C@@H]4[C@@H]2C)OC1=O` was tested, and the IC50 (Plasmodium falciparum) was 10 µM, the Activity (KB) was “inactive” and the Activity (MCF7) was “inactive”. The Activity (NCI-H187 (human)) was “inactive”.
